Results published in ChEMBL document CHEMBL1148398, “Design, synthesis, and biological evaluation of thio-containing compounds with serum HDL-cholesterol-elevating properties” (2004).

Columns and labels:
[1] = test system: Rattus norvegicus; test: Effect of compound on aspartate aminotransferase (AST) levels in 2nd group of normal chow-fed male rats after a dose of 2 mg/kg/day; type: functional, organism-based
In short: (§1)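 Male Sprague–Dawley CD rats (60–80 g) on standard chow under a reversed 12 h light/dark cycle. Compound was suspended in 1.3% Tween 80/0.25% CMC and given as a single daily oral gavage dose for 4 days. Rats were fasted overnight and killed 24 h after the last dose. Serum ALT, AST, ALKP and LDH were read on a clinical analyzer. Weight gain was start versus end weight. Mean ± SEM, n = 6.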

[2] = test system: Rattus norvegicus; test: Effect of compound on gain in body weight in 3rd group of normal chow-fed male rats after a dose of 5 mg/kg/day; type: functional; in short: as §1
[3] = Effect on serum lipids in 4th group of cholesterol-fed male hamsters at 100 mg/kg/day after 14 days of treatment was evaluated as ratio of total cholesterol levels to high-density lipoprotein cholesterol levels; type: functional
In short: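 Male Syrian Golden hamsters on chow plus 0.25% cholesterol, 2 weeks before and during dosing. Oral gavage for 14 days in 2% Tween 80/saline. Fasted 4 h before sacrifice. Serum total cholesterol measured enzymatically; HDL-C from cholesterol in FPLC lipoprotein fractions; TC/HDL-C ratio calculated. Six per group, mean ± SEM.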

[4] = test system: Rattus norvegicus; test: Effect of compound on alkaline phosphatase (ALKP) levels in 1st group of normal chow-fed male rats after a dose of 1 mg/kg/day; type: functional, organism-based; in short: as §1
[5] = test system: Rattus norvegicus; test: Effect of compound on lactic dehydrogenase (LDH) levels in 7th group of normal chow-fed male rats after a dose of 100 mg/kg/day; type: functional, organism-based
In short: (§2)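 Male Sprague–Dawley CD rats, 60–80 g, on chow with a reverse 12 h light/dark cycle. Given one oral gavage dose daily for 4 days, suspended in 1.3% Tween 80/0.25% CMC. Fasted overnight and sacrificed 24 h after the last dose for blood and liver. Serum liver enzymes read on a clinical analyzer. Six per group, mean ± SEM.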

[6] = test system: Rattus norvegicus; test: Effect of compound on triglyceride levels in 6th group of normal chow-fed male rats after a dose of 50 mg/kg/day; type: functional, organism-based
In short: (§3)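 Male Sprague–Dawley CD rats (60–80 g) on Purina 5001 chow with a reverse 12 h light/dark cycle. Dosed once daily by oral gavage for 4 days, suspended in 1.3% Tween 80 / 0.25% CMC. Fasted overnight and bled 24 h after the last dose. Serum TC and glycerol-blanked TG measured enzymatically; VLDL-C by FPLC fractionation with cholesterol assay. n=6, mean ± SEM.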

[7] = test system: Cricetinae gen. sp.; test: Effect of compound on thyroxine levels in 4th group of cholesterol-fed male hamsters at 100 mg/kg/day after 14 days of treatment; details: Mesocricetus auratus
[8] = test system: Cricetinae gen. sp.; test: Effect of compound on triglycerides level in 1st group of cholesterol-fed male hamsters at 3 mg/kg/day after 14 days of treatment; details: Mesocricetus auratus
[9] = test system: Rattus norvegicus; test: Effect of compound on relative liver weight in 6th group of normal chow-fed male rats after a dose of 50 mg/kg/day; type: functional
In short: (§4)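 Chow-fed male Sprague–Dawley CD rats, 60–80 g, dosed by oral gavage once daily for 4 days in 1.3% Tween 80/0.25% CMC. Fasted overnight and sacrificed 24 h after the last dose. Liver weight expressed as % of body weight at termination. Six per group, mean ± SEM.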

[10] = test system: Rattus norvegicus; test: Effect of compound on alkaline phosphatase (ALKP) levels in 4th group of normal chow-fed male rats after a dose of 10 mg/kg/day; type: functional, organism-based; in short: as §1
[11] = test system: Rattus norvegicus; test: Effect of compound on liver weight in 4th group of normal chow-fed male rats after a dose of 10 mg/kg/day; type: functional; in short: as §2
[12] = test system: Cricetinae gen. sp.; test: Effect of compound on total plasma cholesterol levels in 4th group of cholesterol-fed male hamsters at 100 mg/kg/day after 14 days of treatment; details: Mesocricetus auratus
[13] = Effect on serum lipids in 4th group of normal chow-fed male rats after a dose of 10 mg/kg/day was evaluated as ratio of total plasma cholesterol levels to high-density lipoprotein cholesterol levels; type: functional
In short: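 Male Sprague–Dawley CD rats, 60–80 g, chow-fed, dosed by oral gavage daily for 4 days in 1.3% Tween 80/0.25% CMC. Fasted overnight, bled 24 h after the last dose. Serum total cholesterol by enzymatic reagent; HDL-C from cholesterol in FPLC fractions; TPC/HDL-C ratio calculated. Six per group, mean ± SEM.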

[14] = test system: Rattus norvegicus; test: Effect of compound on liver weight in 2nd group of normal chow-fed male rats after a dose of 2 mg/kg/day; type: functional; in short: as §2
[15] = test system: Rattus norvegicus; test: Effect of compound on high-density lipoprotein cholesterol levels in 4th group of normal chow-fed male rats after a dose of 10 mg/kg/day; type: functional, organism-based
[16] = test system: Rattus norvegicus; test: Effect of compound on thyroxine levels in 5th group of normal chow-fed male rats after a dose of 20 mg/kg/day; type: functional, organism-based
In short: (§5)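 Male Sprague–Dawley CD rats, 60–80 g, on standard chow with reverse 12 h light/dark cycle. One oral gavage dose daily for 4 days, suspended in 1.3% Tween 80 and 0.25% CMC. Fasted overnight; sacrificed 24 h after the last dose. Serum TC on clinical analyzer, lipoproteins by FPLC with cholesterol per fraction, T4 on analyzer. Mean ± SEM, six rats per group.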

[17] = test system: Rattus norvegicus; test: Effect of compound on thyroxine levels in 1st group of normal chow-fed male rats after a dose of 1 mg/kg/day; type: functional, organism-based; in short: as §5
[18] = test system: Rattus norvegicus; test: Effect of compound on relative liver weight in 4th group of normal chow-fed male rats after a dose of 10 mg/kg/day; type: functional; in short: as §4
[19] = test system: Rattus norvegicus; test: Effect of compound on very low-density lipoprotein cholesterol levels in 7th group of normal chow-fed male rats after a dose of 100 mg/kg/day; type: functional, organism-based; in short: as §3
[20] = test system: Rattus norvegicus; test: Effect of compound on thyroxine levels in 4th group of normal chow-fed male rats after a dose of 10 mg/kg/day; type: functional, organism-based; in short: as §5
[21] = test system: Cricetinae gen. sp.; test: Effect of compound on total plasma cholesterol levels in 1st group of cholesterol-fed male hamsters at 3 mg/kg/day after 14 days of treatment; details: Mesocricetus auratus
[22] = test system: Rattus norvegicus; test: Effect of compound on gain in body weight in 6th group of normal chow-fed male rats after a dose of 50 mg/kg/day; type: functional; in short: as §1
[23] = test system: Cricetinae gen. sp.; test: Effect of compound on very low-density lipoprotein cholesterol levels in 3rd group of cholesterol-fed male hamsters at 30 mg/kg/day after 14 days of treatment; details: Mesocricetus auratus
[24] = test system: Rattus norvegicus; test: Effect of compound on triglyceride levels in 5th group of normal chow-fed male rats after a dose of 20 mg/kg/day; type: functional, organism-based; in short: as §3
[25] = test system: Rattus norvegicus; test: Effect of compound on thyroxine levels in 6th group of normal chow-fed male rats after a dose of 50 mg/kg/day; type: functional, organism-based; in short: as §5
[26] = test system: Cricetinae gen. sp.; test: Effect of compound on alkaline phosphatase (ALKP) levels in 3rd group of cholesterol-fed male hamsters at 30 mg/kg/day after 14 days of treatment; details: Mesocricetus auratus
[27] = test system: Rattus norvegicus; test: Effect of compound on relative liver weight in 5th group of normal chow-fed male rats after a dose of 20 mg/kg/day; type: functional; in short: as §4
[28] = test system: Rattus norvegicus; test: Effect of compound on low-density lipoprotein cholesterol levels in 2nd group of normal chow-fed male rats after a dose of 2 mg/kg/day; type: functional, organism-based; in short: as §5

Structure (SMILES): CCN1CC(=O)N(c2cc(Cl)ccc2C)C1=S
- Level [1]: 195 U l-1
- Body weight [2]: 30.7 g
- Ratio [3]: 1.95
- Level [4]: 312 U l-1
- Level [5]: 681 U l-1
- Serum level [6]: 14 mg/dL
- Serum level [7]: 4.02 µg/dL
- Serum level [8]: 431 mg/dL
- Relative liver weight [9]: 4%
- Level [10]: 327 U l-1
- Liver weight [11]: 8.3 g
- Serum level [12]: 373 mg/dL
- Ratio [13]: 1.39
- Liver weight [14]: 7.3 g
- Serum level [15]: 61 mg/dL
- Serum level [16]: 4.05 µg/dL
- Serum level [17]: 3.65 µg/dL
- Relative liver weight [18]: 4.3%
- Serum level [19]: 5.7 mg/dL
- Serum level [20]: 3.98 µg/dL
- Serum level [21]: 429 mg/dL
- Body weight [22]: 27.5 g
- Serum level [23]: 91 mg/dL
- Serum level [24]: 19 mg/dL
- Serum level [25]: 3.47 µg/dL
- Level [26]: 136 U l-1
- Relative liver weight [27]: 4.3%
- Serum level [28]: 5.7 mg/dL
